These results are taken from ChEMBL document CHEMBL1137311, “Peptide inhibitors of West Nile NS3 protease: SAR study of tetrapeptide aldehyde inhibitors” (J Med Chem, 2006).

Non-standard residues stand in square brackets, D forms with d. Residues, ends and D or L forms follow the SMILES beside them. *: point of attachment. NMeR = CN[C@@H](CCCNC(=N)N)C(=O)O; NMeK = CN[C@@H](CCCCN)C(=O)O; NMeNle = CCCC[C@H](NC)C(=O)O; Phg = N[C@H](C(=O)O)c1ccccc1; dNle = CCCC[C@@H](N)C(=O)O; Nle = CCCC[C@H](N)C(=O)O; Bz = O=C(c1ccccc1)*

This assay in a line: Inhibition of West Nile virus NS3 protease. Put shortly:
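Enzyme: WNV CF40-gly-NS3pro187 conjugate at 50 nM, preincubated with a range of inhibitor concentrations for 30 min at 37 °C. Buffer: 50 mM Tris pH 8.5 with 1 mM CHAPS. Reaction started with 20 µM Bz-nKRR-AMC. Fluorescence (ex 385/em 465 nm) followed continuously. IC50 from nonlinear fit of initial velocities, each point in duplicate within a single experiment.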

With `CCCC[C@H](NC(=O)c1ccccc1)C(=O)N[C@@H](CCCCN)C(=O)N(C)[C@@H](CCCN=C(N)N)C(=O)N[C@H](C=O)CCCN=C(N)N` (Bz-[Nle]K[NMeR]R-aldehyde), the half-maximal inhibitory concentration (IC50) (in general, the concentration needed to halve the response being measured) stood at 57.8 µM.

Turning to `CCCC[C@H](NC(=O)c1ccccc1)C(=O)N[C@@H](CCCCN)C(=O)N[C@@H](Cc1ccccc1)C(=O)N[C@H](C=O)CCCNC(=N)N` (Bz-[Nle]KFR-aldehyde), it took 108 µM to reach half-maximal inhibition (IC50).

For `CCCC[C@H](NC(=O)c1ccccc1)C(=O)N[C@@H](CCCCN)C(=O)N[C@@H](CCCNC(=N)N)C(=O)N[C@H](C=O)Cc1ccccc1` (Bz-[Nle]KRF-aldehyde), the half-maximal inhibitory concentration (IC50) worked out at 110 µM.

`CCCC[C@H](NC(=O)c1ccccc1)C(=O)N1CCC[C@H]1C(=O)N[C@@H](CCCN=C(N)N)C(=O)N[C@H](C=O)CCCN=C(N)N` (Bz-[Nle]PRR-aldehyde): the IC50 was determined as 14.3 µM.

Molecule `CCCC[C@H](NC(=O)c1ccccc1)C(=O)N[C@H](CCCCN)C(=O)N[C@@H](CCCN=C(N)N)C(=O)N[C@H](C=O)CCCN=C(N)N` (Bz-[Nle][dK]RR-aldehyde) registered a concentration for half-maximal inhibition (IC50) of 23.8 µM.

The molecule `C[C@H](NC(=O)c1ccccc1)C(=O)N[C@@H](CCCCN)C(=O)N[C@@H](CCCNC(=N)N)C(=O)N[C@H](C=O)CCCNC(=N)N` (Bz-AKRR-aldehyde) displayed an IC50 of 0.7 µM.

As for `CCCC[C@H](NC(=O)c1ccccc1)C(=O)N[C@@H](CCCCN)C(=O)N[C@@H](CCCN=C(N)N)C(=O)N[C@H](C=O)Cc1c[nH]c2ccccc12` (Bz-[Nle]KRW-aldehyde), the IC50 was found to be 10 µM.

In turn, `CCCC[C@H](NC(=O)c1ccccc1)C(=O)N[C@@H](CCCCN)C(=O)N[C@@H](CCCNC(=N)N)C(=O)N[C@H](C=O)CCCNC(=N)N` (Bz-[Nle]KRR-aldehyde) displayed an IC50 of 4.1 µM.

`CCCC[C@H](NC(=O)c1ccccc1)C(=O)N[C@@H](CCCCN)C(=O)N[C@H](CCCN=C(N)N)C(=O)N[C@H](C=O)CCCN=C(N)N` (Bz-[Nle]K[dR]R-aldehyde): the IC50 turned out to be 129 µM.

The molecule `NCCCC[C@H](NC(=O)[C@H](Cc1ccccc1)NC(=O)c1ccccc1)C(=O)N[C@@H](CCCN=C(N)N)C(=O)N[C@H](C=O)CCCN=C(N)N` (Bz-FKRR-aldehyde) showed an IC50 of 1.2 µM.

Take `CCCC[C@H](NC(=O)c1ccccc1)C(=O)N[C@@H](CCCCN)C(=O)N[C@@H](CCCNC(=N)N)C(=O)N[C@H](C=O)Cc1cnc[nH]1` (Bz-[Nle]KRH-aldehyde): the IC50 was found to be 43.1 µM.

Take `CCCC[C@H](NC(=O)c1ccccc1)C(=O)N[C@@H](CCCCN)C(=O)N[C@@H](CCCNC(=N)N)C(=O)N[C@H](C=O)c1ccccc1` (Bz-[Nle]KR[Phg]-aldehyde): the half-maximal inhibitory concentration (IC50) amounted to 90.9 µM.

As to `CCCC[C@H](NC(=O)c1ccccc1)C(=O)N[C@@H](Cc1ccccc1)C(=O)N[C@@H](CCCNC(=N)N)C(=O)N[C@H](C=O)CCCNC(=N)N` (Bz-[Nle]FRR-aldehyde), the IC50 was found to be 4.2 µM.

Turning to `CCCC[C@H](NC(=O)c1ccccc1)C(=O)N[C@@H](CCCCN)C(=O)N[C@@H](CCCN=C(N)N)C(=O)N[C@@H](C=O)CCCN=C(N)N` (Bz-[Nle]KR[dR]-aldehyde), the IC50 is 14 µM.

In turn, `CCCC[C@H](NC(=O)c1ccccc1)C(=O)N[C@@H](C)C(=O)N[C@@H](CCCNC(=N)N)C(=O)N[C@H](C=O)CCCNC(=N)N` (Bz-[Nle]ARR-aldehyde) had an IC50 of 3.8 µM.

On to `CCCC[C@H](NC(=O)c1ccccc1)C(=O)N[C@@H](CCCCN)C(=O)N[C@@H](C)C(=O)N[C@H](C=O)CCCN=C(N)N` (Bz-[Nle]KAR-aldehyde), for which the IC50 was determined as 262 µM.

`CCCC[C@H](NC(=O)c1ccccc1)C(=O)N[C@@H](CCCCN)C(=O)N[C@@H](CCCN=C(N)N)C(=O)N[C@@H](C)C=O` (Bz-[Nle]KRA-aldehyde) showed an IC50 of 4.6 µM.

With `CCCC[C@@H](NC(=O)c1ccccc1)C(=O)N[C@@H](CCCCN)C(=O)N[C@@H](CCCN=C(N)N)C(=O)N[C@H](C=O)CCCN=C(N)N` (Bz-[dNle]KRR-aldehyde), the 50% inhibitory concentration (IC50) was determined as 2.6 µM.

`CCCC[C@@H](C(=O)N[C@@H](CCCCN)C(=O)N[C@@H](CCCN=C(N)N)C(=O)N[C@H](C=O)CCCN=C(N)N)N(C)C(=O)c1ccccc1` (Bz-[NMeNle]KRR-aldehyde) came in with a half-maximal inhibitory concentration (IC50) of 9.3 µM.

`CCCC[C@H](NC(=O)c1ccccc1)C(=O)N(C)[C@@H](CCCCN)C(=O)N[C@@H](CCCN=C(N)N)C(=O)N[C@H](C=O)CCCN=C(N)N` (Bz-[Nle][NMeK]RR-aldehyde) displayed an IC50 of 73.6 µM.

The molecule `CCCC[C@H](NC(=O)c1ccccc1)C(=O)N[C@@H](CCCCN)C(=O)N[C@@H](CCCNC(=N)N)C(=O)N[C@H](C=O)CCCCN` (Bz-[Nle]KRK-aldehyde) yielded a half-maximal inhibitory concentration (IC50) of 57.7 µM.

Regarding `CCCC[C@H](NC(=O)c1ccccc1)C(=O)N[C@@H](CCCCN)C(=O)N[C@@H](CCCCN)C(=O)N[C@H](C=O)CCCNC(=N)N` (Bz-[Nle]KKR-aldehyde), the IC50 is 1.9 µM.
